# Diaphorase act: activates diaphorase or chemically reduces, flagging diaphorase assay artifacts; AID 1229; activation factor at 20 µM; hit rate 0.005% among 190,000; Diaphorase/resazurin coupled assay, resorufin fluorescence, 16 min; stronger effect = higher value; 1 = vehicle wells, 0 = NADH-free wells;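 active means diaphorase activity raised at least twofold by the compound at 20 µM; inactive means activation factor below 2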
#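 Material: purified diaphorase enzyme from Clostridium kluyveri / Medium: HEPES pH 7.4 buffer with MgCl2 and Tween 20 / Schedule: enzyme reaction of 16 min at room temperature / Measured by: resorufin fluorescence, excitation 544 nm, emission 590 nm / Evaluation: rise in resorufin formation, marking diaphorase activation or chemical reduction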
# G6PDH CS: counter-screen for G6PDH assay hits: L. mesenteroides G6PDH inhibition; Purified L. mesenteroides G6PDH, diaphorase/resazurin coupled fluorescence, 45 min; hit rate 0.12% among 200,000; AID 1020; inhibition, % at 5 µM
# Lmaj promast: Leishmania major promastigote growth inhibition; Leishmania major promastigotes, resazurin fluorescence viability; inhibition, % at 10 µM; hit rate 9% among 200,000; AID 1063;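 further: promastigotes grown with compound for 44 hours at 28 °C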
# WT yeast gro inh: growth inhibition of WT yeast, mitochondrial fusion screen | mitochondrial fusion phenotypic screen, WT strain | inhibition, % at 10 µM | hit rate 2.1% among 190,000 | AID 1362; in the data active means inhibition above about 58%; tested in S. cerevisiae
# Diaphorase inh: diaphorase inhibition or chemical oxidation counter-screen; diaphorase resazurin-to-resorufin fluorescence, NADH, 16 min; bacterial (C. kluyveri) enzyme, not human; inhibition, % at 20 µM; hit rate 0.69% among 190,000;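 active means primary screen inhibition at 20 µM above a set limit, cut at about 50% in these data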;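 further: plate controls were DMSO with full reaction for no effect and wells lacking NADH for full effect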
#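 Assay system: diaphorase enzyme from Clostridium kluyveri. Quantity: enzyme working solution with 0.14 U/mL diaphorase. Schedule: reaction incubation of 16 min at room temperature. Technique: resorufin fluorescence, excitation 544 nm, emission 590 nm. Controls: No-NADH positive control and DMSO neutral control.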
# * marks the source's active call; other numbers are inactive results. Only some compounds are listed: those with a hit (about 11% of all), similar ones and a draw of the others. Unless noted, no stated cut-off is given here; in the data, active means inhibition above about 50%; inactive means the rest.
SMILES,Diaphorase act,G6PDH CS,Lmaj promast,WT yeast gro inh,Diaphorase inh
CCOc1ccccc1N(CC(=O)NC(C)(C)C)C(=O)Cn1nnc(-c2ccc(C)o2)n1,0.8,14,60*,-9,17
O=[N+]([O-])c1ccc(OCCN2CCNCC2)cc1,0.9,6,99*,0,13
Clc1ccc(CSc2nnnn2-c2ccc3c(c2)OCO3)c(Cl)c1,1,2,10,-9,0
CN(C)/C=C(\C#N)C(N)=C(C#N)C#N,0.9,3,3,-4,14
CC[N+](CC)(CC)C/C=C/CN1CCCCC1,1,7,58*,-15,2
Cc1cccc(CN2CCN(C(=O)c3ccccc3F)CC2)c1,0.7,2,-6,-11,25
N#Cc1nc(Cc2cccc3ccccc23)oc1NCCN1CCOCC1,0.8,-8,72*,-19,19
O=C(Nc1ccc(OC(F)F)cc1)Nc1cccc(C(F)(F)F)c1,0.9,13,-3,83*,15
CCOc1ccc2nc(C)cc(Nc3cccc([N+](=O)[O-])c3)c2c1,1,7,100*,1,4
Cc1ccc(Nc2nnc(SCn3nnc4ccccc4c3=O)s2)cc1,0.9,4,69*,26,10
CC(=O)Nc1ccc(S(=O)(=O)N2CCC(NC(C)=O)(c3cccc(F)c3)CC2)cc1,0.9,1,-4,-1,14
CCOc1ccccc1-c1nc(C(N)=O)c2[nH]c(=O)n(-c3cccc(C)c3)c2n1,0.7,3,64*,33,27
N#Cc1c2n(c3c(=S)nc[nH]c13)CCCCC2,0.5,4,-2,14,54*
COc1ccc(/C=N/NC(=O)CN(CCc2ccccc2)S(=O)(=O)c2ccc(NC(C)=O)cc2)cc1OC,0.8,0,32,-15,19
O=C(CN1C(=O)NC2(CCCCCC2)C1=O)Nc1ccc(S(=O)(=O)N2CCOCC2)cc1,0.9,5,-4,-15,10
Cc1sc(NC(=O)COc2ccccc2)c(C#N)c1-c1ccccc1,0.8,-14,57*,18,16
C=CCN(c1ccccc1C(=O)O)S(=O)(=O)/C=C/c1ccccc1,0.9,3,-1,-12,13
CCN(CC)S(=O)(=O)c1ccc(C2=NOC3(C2)N(C)c2ccccc2C3(C)C)cc1 (stereo not drawn),0.9,2,84*,16,8
COc1ccc(N(Cc2ccccc2)S(=O)(=O)c2cccc(C(=O)NC3=NCCS3)c2)cc1,0.8,-2,8,44,18
Cc1nn(C)c(C)c1S(=O)(=O)N(CC(=O)N1CCc2ccccc2C1)c1ccc(C(C)C)cc1,0.6,0,47,17,38
COc1cccc(CNC(=S)Nc2cc(C)ccc2C)c1,0.9,4,13,36,6
O=c1c2sccc2[nH]c(=S)n1Cc1ccccc1,0.8,-1,-5,-8,16
CCOC(=O)c1cnc2nc[nH]n2c1=O,1,20,8,4,-1
CC1CCN(S(=O)(=O)c2ccc(NC(=O)CCN3C(=O)c4ccccc4C3=O)cc2)CC1,0.9,0,1,6,9
CC(=O)N1N=C(c2cccc([N+](=O)[O-])c2)OC1c1cccc(Br)c1 (stereo not drawn),0.8,0,12,66*,22
SMILES,Diaphorase act,G6PDH CS,Lmaj promast,WT yeast gro inh,Diaphorase inh
Cc1c(C(=O)NCC(C)C)sc2nc(-c3ccc(F)cc3)cn12,0.9,-36,-3,6,10
CCn1c(CCNC(=O)c2ccc(OC)cc2)nnc1SCc1ccc(Cl)c(Cl)c1,0.8,-21,93*,11,21
CCOC(=O)c1cnc(SC)nc1Oc1cccc(NC(=O)c2cccc(Cl)c2Cl)c1,0.9,6,1,9,15
COc1cccc(C(=O)COC(=O)C(C)N2C(=O)C3C4C=CC(C4)C3C2=O)c1 (stereo not drawn),1,15,-2,-14,1
CC(=O)Nc1ccc(-c2csc(NCc3ccccc3)n2)cc1,0.9,2,60*,-1,10
CCCC(=O)NC(c1ccccc1Cl)c1c(O)ccc2ccccc12 (stereo not drawn),0.7,-20,100*,-1,29
COc1ccc(CCNC(=O)Cc2c(Cl)cccc2Cl)cc1,0.9,7,-5,28,12
CC(C)(C)c1ccc(/C=N/NC(=S)NCc2ccccc2)cc1,1,1,8,0,-1
Cc1nn(-c2ccc(F)cc2)c(Cl)c1/C=N/NC(=O)c1cccc(S(=O)(=O)N2CCCC2)c1,1,6,55*,-5,-2
COCCCNCCCCOc1c(Cl)cc(C)cc1Br,1,9,100*,15,0

# Assay outcomes (PubChem)
